Assay results gathered from unrelated publications.
Target: Glycogen synthase kinase-3 beta (GSK3B, Homo sapiens, UniProt P49841)

Structure (SMILES)	observed	action	technique	tested at	endpoint	result
Cn1cc(-c2cccc(N3CCc4c(sc5c4CC(C)(C)C5)C3=O)c2CO)cc(Nc2ccncn2)c1=O	enzyme activity	inhibitor	–	1 µM	inhibition	-5%
Cc1nn(C)cc1-c1nc2c(N3CCN(Cc4ccc(Cl)cc4)CC3)c(Cl)cnc2[nH]1	binding	–	competition with immobilised ligand	1 µM	remaining binding	68%
O=c1[nH]c2ccccc2n1C1CCN(Cc2ccc(-c3[nH]c4cc5ncnc5cc4nc3-c3ccccc3)cc2)CC1	enzyme activity	–	–	0.5 µM	remaining activity	113%
Cn1cc(-c2cc(F)cc(N3CCn4c(cc5c4CCCC5)C3=O)c2CO)cc(Nc2ccc(N3CCN(C4COC4)CC3)cn2)c1=O	enzyme activity	inhibitor	–	0.1 µM	inhibition	5%
CC(C)(C)c1cc(C=C(C#N)C#N)cc(Br)c1O	enzyme activity	inhibitor	–	0.5 µM	remaining activity	107%
Nc1ncc(-c2nc(N3CCOCC3)nc(N3CCOCC3)n2)c(C(F)F)n1	binding	–	competition with immobilised ligand	10 µM	remaining binding	74%
COc1ncccc1-c1cnn2ccc(N3CCN(C(=O)OC(C)C)CC3)nc12	binding	–	competition with immobilised ligand	1 µM	remaining binding	62%
O=[N+]([O-])c1ccc([As](=O)(O)O)cc1	enzyme activity	inhibitor	ADP detection	100 µM	inhibition	5.2%
C#Cc1n[nH]c2c(-c3cn([C@@H](C)c4ccccc4)c(=O)[nH]c3=O)cc(F)cc12	enzyme activity	inhibitor	–	0.1 µM	inhibition	-3.5%
COc1cc2c(cc1-c1cc3cc4ccoc4cc3oc1=O)OCO2	enzyme activity	inhibitor	ADP detection	100 µM	inhibition	26.4%
C#Cc1n[nH]c2c(-c3cn([C@@H](C)c4ccccn4)c(=O)[nH]c3=O)cc(F)cc12	enzyme activity	inhibitor	–	0.1 µM	inhibition	-0.1%
COc1c2c(cc3c1OCO3)CC[N+](C)=C2	enzyme activity	inhibitor	ADP detection	100 µM	inhibition	24.8%
Cn1cncc1[C@](O)(COc1ccc(C#N)cc1-c1ccc(OC(F)(F)F)cc1)c1ccc(C#N)cc1	cell-free assay	–	competition with immobilised ligand	1 µM	remaining binding	93%
